Measured values: ChEMBL document CHEMBL1123225, “Opioid agonist and antagonist bivalent ligands. The relationship between spacer length and selectivity at multiple opioid receptors” (J Med Chem, 1986)
Starred links: 1 amine or outer side, 2 acyl side, 3 side chain; linkers in the order of their positions; H or OH if unused. Positions of bridges follow the written chain, without caps; N, C: chain ends. Residues, ends and D or L forms follow the SMILES beside them. Chains are numbered I, II in the order given. *: point of attachment. Naltrexamine(6β) = Oc1ccc2c3c1O[C@H]1[C@H](N*)CC[C@@]4(O)[C@@H](C2)N(CC2CC2)CC[C@]314; Suc = O=C(CCC(=O)[*:2])[*:1]

Tests used:
[1] = (§1) Selectivity ratio is expressed as EK IC50 ratio divided by morphine IC50 ratio
Summary of the method: (§2)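 Antagonism in electrically stimulated guinea pig ileum. Antagonist at 10 nM was incubated 30 min, then morphine (μ) or ethylketazocine (κ) concentration–response was run. IC50 ratio = agonist IC50 with antagonist / control IC50 in the same preparation without antagonist. Relative potency = bivalent IC50 ratio / monovalent IC50 ratio. Selectivity = EK IC50 ratio / morphine IC50 ratio.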

[2] = Relative potency is the IC5O in presence of bivalent ligand divided by IC50 in presence of monovalent ligand relative to morphine; summary of the method: as §2
[3] = molecular target: Mu-type opioid receptor (Cavia porcellus) (UniProt P97266); test: Affinity comparison to [3H]naloxone for Opioid receptor mu 1 in guinea pig brain membrane; type: cell membranes
Mu-type opioid receptor (Cavia porcellus), sequence (P97266 whole entry): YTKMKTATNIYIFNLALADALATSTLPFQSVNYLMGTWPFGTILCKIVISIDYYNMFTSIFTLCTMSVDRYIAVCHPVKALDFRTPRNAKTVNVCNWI

Mu-type opioid receptor = Mu-type opioid receptor (Cavia porcellus, UniProt P97266); test: Displacement of [3H]naloxone from Opioid receptor mu 1 in guinea pig brain membrane; type: cell membranes
Mu-type opioid receptor, sequence (P97266 whole entry): as above

[4] = (§3) Relative potency is the IC5O in presence of bivalent ligand divided by IC50 in presence of monovalent ligand relative to EK; summary of the method: as §2
[5] = Potency ratio is the ratio of morphine IC50 to that of compound on same tissue
Summary of the method: (§4)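 Electrically stimulated guinea pig ileum longitudinal muscle, with agonist inhibition measured. Ligands were incubated 30 min before testing. Potency ratio = morphine IC50 / compound IC50 on the same tissue. The relative value divides the bivalent potency ratio by the monovalent potency ratio. Each value is the mean of at least three replicate experiments.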

[6] = molecular target: Opioid receptors; mu & kappa (Homo sapiens, UniProt P41145+P35372); test: Activity against opioid receptor in guinea pig ileum longitudinal muscle; type: functional, tissue-based, Cavia porcellus; settings: target entry is the homologue from another species; summary of the method: as §4
[7] = Relative potency is the bivalent potency ratio divided by monovalent potency ratio; summary of the method: as §4
[8] = molecular target: T1, Opioid receptors; mu/kappa/delta (Homo sapiens) (UniProt P41145+P41143+P35372); test: IC50 of ethylketazocine (EK) in the presence of the antagonist (10 nM) divided by the control IC50 (same preparation without antagonist) in guinea pig ileum; type: functional, tissue-based; settings: Cavia porcellus, target entry is the homologue from another species; summary of the method: as §2
T1 sequence (P35372 whole entry, looked up): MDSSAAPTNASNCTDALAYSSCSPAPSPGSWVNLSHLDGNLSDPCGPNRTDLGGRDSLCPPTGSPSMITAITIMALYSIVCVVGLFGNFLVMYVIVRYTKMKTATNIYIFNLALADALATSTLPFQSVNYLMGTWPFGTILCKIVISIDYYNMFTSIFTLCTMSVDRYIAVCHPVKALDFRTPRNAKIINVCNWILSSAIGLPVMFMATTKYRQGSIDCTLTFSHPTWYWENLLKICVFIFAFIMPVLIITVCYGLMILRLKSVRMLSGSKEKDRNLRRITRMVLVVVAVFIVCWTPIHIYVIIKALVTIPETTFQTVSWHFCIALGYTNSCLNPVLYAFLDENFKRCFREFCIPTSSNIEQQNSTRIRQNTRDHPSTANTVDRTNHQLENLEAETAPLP
T1 sequence (P41143 whole entry, looked up): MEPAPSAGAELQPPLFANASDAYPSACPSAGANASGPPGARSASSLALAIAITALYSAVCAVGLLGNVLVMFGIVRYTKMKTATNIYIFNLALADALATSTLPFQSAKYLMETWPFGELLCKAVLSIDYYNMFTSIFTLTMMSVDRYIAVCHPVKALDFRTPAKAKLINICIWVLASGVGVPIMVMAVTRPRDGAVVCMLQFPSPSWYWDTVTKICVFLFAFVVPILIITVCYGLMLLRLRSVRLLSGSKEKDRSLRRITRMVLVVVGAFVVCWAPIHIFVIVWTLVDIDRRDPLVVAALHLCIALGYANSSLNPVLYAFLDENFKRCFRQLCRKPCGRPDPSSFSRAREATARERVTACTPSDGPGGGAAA
T1 sequence (P41145 whole entry, looked up): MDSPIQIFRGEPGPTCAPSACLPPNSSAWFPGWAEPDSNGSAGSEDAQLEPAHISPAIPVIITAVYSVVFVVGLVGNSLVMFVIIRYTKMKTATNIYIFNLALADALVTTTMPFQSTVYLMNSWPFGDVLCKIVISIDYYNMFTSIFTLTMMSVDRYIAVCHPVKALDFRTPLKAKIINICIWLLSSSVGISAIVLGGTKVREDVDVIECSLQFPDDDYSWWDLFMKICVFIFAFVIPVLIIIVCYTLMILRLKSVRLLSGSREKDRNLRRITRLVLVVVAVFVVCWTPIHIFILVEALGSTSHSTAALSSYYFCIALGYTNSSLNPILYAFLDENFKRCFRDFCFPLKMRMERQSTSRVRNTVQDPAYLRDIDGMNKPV

[9] = molecular target: T1, Opioid receptors; mu/kappa/delta (Homo sapiens); test: as §3; type: protein assay; settings: Cavia porcellus; summary of the method: as §2
[10] = molecular target: T1, Opioid receptors; mu/kappa/delta (Homo sapiens); test: Relative potency is the IC50 in presence of bivalent ligand divided by IC50 in presence of monovalent ligand relative to morphine; settings: Cavia porcellus; summary of the method: as §2
[11] = molecular target: T1, Opioid receptors; mu/kappa/delta (Homo sapiens); test: IC50 of the morphine in the presence of the antagonist (10 nM) divided by the control IC50 (same preparation without antagonist) in guinea pig ileum; type: functional, tissue-based; settings: Cavia porcellus, target entry is the homologue from another species; summary of the method: as §2
[12] = molecular target: T1, Opioid receptors; mu/kappa/delta (Homo sapiens); test: as §1; type: protein assay; settings: Cavia porcellus; summary of the method: as §2

Compound | Selectivity ratio [1] | Ratio [2] | Relative affinity [3] | Ki (Mu-type opioid receptor) | Ratio [4] | Potency ratio [5] | IC50 [6] | Ratio [7] | IC50 ratio [8] | Ratio [9] | Ratio [10] | IC50 ratio [11] | Selectivity ratio [12]
O=C(CCC(=O)N[C@@H]1CC[C@@]2(O)[C@H]3Cc4ccc(O)c5c4[C@@]2(CCN3CC2CC2)[C@H]1O5)N[C@@H]1CC[C@@]2(O)[C@H]3Cc4ccc(O)c5c4[C@@]2(CCN3CC2CC2)[C@H]1O5 | 1.1 | 5.1 | 0.8 | 1.7 nM | 25.3 | – | – | – | – | – | – | – | –
CN1CC[C@]23c4c5ccc(O)c4O[C@H]2[C@@H](NC(=O)CNC(=O)CCC(=O)NCC(=O)N[C@H]2CC[C@@]4(O)[C@H]6Cc7ccc(O)c8c7[C@@]4(CCN6C)[C@H]2O8)CC[C@@]3(O)[C@H]1C5 | – | – | 4.1 | 44 nM | – | 4 | 22 nM | 2.1 | – | – | – | – | –
CN1CC[C@]23c4c5ccc(O)c4O[C@H]2[C@@H](NC(=O)CNC(=O)CNC(=O)CCC(=O)NCC(=O)NCC(=O)N[C@H]2CC[C@@]4(O)[C@H]6Cc7ccc(O)c8c7[C@@]4(CCN6C)[C@H]2O8)CC[C@@]3(O)[C@H]1C5 | – | – | 12.9 | 14 nM | – | 36 | 3.9 nM | 18.9 | – | – | – | – | –
CN1CC[C@]23c4c5ccc(O)c4O[C@@H]2[C@H](NC(=O)CNC(=O)CNC(=O)CNC(=O)CCC(=O)NCC(=O)NCC(=O)NCC(=O)N[C@@H]2CC[C@]4(O)[C@H]6Cc7ccc(O)c8c7[C@@]4(CCN6C)[C@@H]2O8)CC[C@]3(O)[C@H]1C5 | – | – | 2.9 | 22 nM | – | 3.9 | 12.6 nM | 1.7 | – | – | – | – | –
O=C(CCC(=O)NCC(=O)N[C@@H]1CC[C@@]2(O)[C@H]3Cc4ccc(O)c5c4[C@@]2(CCN3CC2CC2)[C@H]1O5)NCC(=O)N[C@@H]1CC[C@@]2(O)[C@H]3Cc4ccc(O)c5c4[C@@]2(CCN3CC2CC2)[C@H]1O5 | 0.4 | 10.6 | 0.6 | 2.3 nM | 18.6 | – | – | – | – | – | – | – | –
CN1CC[C@]23c4c5ccc(O)c4O[C@H]2[C@@H](NC(=O)CCC(=O)N[C@H]2CC[C@@]4(O)[C@H]6Cc7ccc(O)c8c7[C@@]4(CCN6C)[C@H]2O8)CC[C@@]3(O)[C@H]1C5 | – | – | 3.6 | 50 nM | – | 4.6 | 30.2 nM | 2.4 | – | – | – | – | –
CC(=O)N[C@@H]1CC[C@@]2(O)[C@H]3Cc4ccc(O)c5c4[C@@]2(CCN3C)[C@H]1O5 | – | – | 1 | 63 nM | – | 2.3 | 45.9 nM | 1 | – | – | – | – | –
CN1CC[C@]23c4c5ccc(O)c4O[C@@H]2[C@H](NC(=O)CNC(=O)CNC(=O)CCC(=O)NCC(=O)NCC(=O)N[C@@H]2CC[C@]4(O)[C@H]6Cc7ccc(O)c8c7[C@@]4(CCN6C)[C@@H]2O8)CC[C@]3(O)[C@H]1C5 | – | – | 6.3 | 10 nM | – | 8 | 6.3 nM | 3.5 | – | – | – | – | –
O=C(CCC(=O)NCC(=O)NCC(=O)NCC(=O)NCC(=O)N[C@@H]1CC[C@@]2(O)[C@H]3Cc4ccc(O)c5c4[C@@]2(CCN3CC2CC2)[C@H]1O5)NCC(=O)NCC(=O)NCC(=O)NCC(=O)N[C@@H]1CC[C@@]2(O)[C@H]3Cc4ccc(O)c5c4[C@@]2(CCN3CC2CC2)[C@H]1O5 (I: GGGG-{Naltrexamine(6β)} / II: GGGG-{Naltrexamine(6β)}; linker I:N-II:N via Suc) | – | – | – | – | – | – | – | – | 7.2 | 6 | 7.5 | 40.7 | 0.2
CN1CC[C@]23c4c5ccc(O)c4O[C@@H]2[C@H](NC(=O)CNC(=O)CCC(=O)NCC(=O)N[C@@H]2CC[C@]4(O)[C@H]6Cc7ccc(O)c8c7[C@@]4(CCN6C)[C@@H]2O8)CC[C@]3(O)[C@H]1C5 | – | – | 3.5 | 18 nM | – | 5.8 | 19.2 nM | 2.5 | – | – | – | – | –
O=C(CCC(=O)NCC(=O)NCC(=O)NCC(=O)N[C@@H]1CC[C@@]2(O)[C@H]3Cc4ccc(O)c5c4[C@@]2(CCN3CC2CC2)[C@H]1O5)NCC(=O)NCC(=O)NCC(=O)N[C@@H]1CC[C@@]2(O)[C@H]3Cc4ccc(O)c5c4[C@@]2(CCN3CC2CC2)[C@H]1O5 | 0.1 | 11.4 | 0.9 | 1.6 nM | 6.8 | – | – | – | – | – | – | – | –
CN1CC[C@]23c4c5ccc(O)c4O[C@@H]2[C@H](NC(=O)CCC(=O)N[C@@H]2CC[C@]4(O)[C@H]6Cc7ccc(O)c8c7[C@@]4(CCN6C)[C@@H]2O8)CC[C@]3(O)[C@H]1C5 | – | – | 2.7 | 23 nM | – | 4.3 | 15.7 nM | 1.9 | – | – | – | – | –
O=C(CCC(=O)NCC(=O)NCC(=O)N[C@@H]1CC[C@@]2(O)[C@H]3Cc4ccc(O)c5c4[C@@]2(CCN3CC2CC2)[C@H]1O5)NCC(=O)NCC(=O)N[C@@H]1CC[C@@]2(O)[C@H]3Cc4ccc(O)c5c4[C@@]2(CCN3CC2CC2)[C@H]1O5 | 0.2 | 33.5 | 0.9 | 1.5 nM | 10.7 | – | – | – | – | – | – | – | –
CN1CC[C@]23c4c5ccc(O)c4O[C@H]2[C@@H](NC(=O)CNC(=O)CNC(=O)CNC(=O)CCC(=O)NCC(=O)NCC(=O)NCC(=O)N[C@H]2CC[C@@]4(O)[C@H]6Cc7ccc(O)c8c7[C@@]4(CCN6C)[C@H]2O8)CC[C@@]3(O)[C@H]1C5 | – | – | 5.3 | 34 nM | – | 5.5 | 25.1 nM | 2.9 | – | – | – | – | –
